Test results taken from article PMC3834432 (Toxicological Research, 2012).

Assay: Micro-SPECT/CT imaging
Type: in vivo
Settings: normal female ICR mice; 37 MBq i.v.; SPECT image at 30 min post injection
Procedure, shortened: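 Female ICR mice, obtained at 7 weeks old from a specific pathogen-free colony, were held three weeks for quarantine and adaptation. Housing was 23 ± 2 °C, 50 ± 5% humidity, 12 h light/dark, with diet and water ad libitum. Under 2% isoflurane, lying prone, mice were imaged on a small-animal SPECT/CT with a single-pinhole high-sensitivity mouse collimator.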

Row | Substance | Blood clearance (SPECT image, words) | Excretion / clearance from the body (SPECT image, words)
1 | Gly-Gly-Gly [^99mTc-tricarbonyl-Gly(3)] | fast blood clearances | good clearance property in vivo
2 | Gly-Gly- Gly-Gly-Gly [^99mTc-tricarbonyl-Gly(5)] | fast blood clearance | –
